In ChEMBL document CHEMBL1154300, “Monoterpenoid indole alkaloids from Alstonia yunnanensis” (J Nat Prod, 2009):

Experiments:
[1] = molecular target: Prostaglandin G/H synthase 1 (Homo sapiens) (UniProt P23219); conditions: at 100 µM
[2] = tested on: PANC-1; assay: Cytotoxicity against human PANC1 cells after 48 hrs by MTT assay; type: functional, cell-based; conditions: PANC-1, 48 h
[3] = molecular target: T1, Polyunsaturated fatty acid 5-lipoxygenase (Homo sapiens) (UniProt P09917); assay: Inhibition of 5-LOX at 100 uM after 5 mins
T1 sequence (whole entry): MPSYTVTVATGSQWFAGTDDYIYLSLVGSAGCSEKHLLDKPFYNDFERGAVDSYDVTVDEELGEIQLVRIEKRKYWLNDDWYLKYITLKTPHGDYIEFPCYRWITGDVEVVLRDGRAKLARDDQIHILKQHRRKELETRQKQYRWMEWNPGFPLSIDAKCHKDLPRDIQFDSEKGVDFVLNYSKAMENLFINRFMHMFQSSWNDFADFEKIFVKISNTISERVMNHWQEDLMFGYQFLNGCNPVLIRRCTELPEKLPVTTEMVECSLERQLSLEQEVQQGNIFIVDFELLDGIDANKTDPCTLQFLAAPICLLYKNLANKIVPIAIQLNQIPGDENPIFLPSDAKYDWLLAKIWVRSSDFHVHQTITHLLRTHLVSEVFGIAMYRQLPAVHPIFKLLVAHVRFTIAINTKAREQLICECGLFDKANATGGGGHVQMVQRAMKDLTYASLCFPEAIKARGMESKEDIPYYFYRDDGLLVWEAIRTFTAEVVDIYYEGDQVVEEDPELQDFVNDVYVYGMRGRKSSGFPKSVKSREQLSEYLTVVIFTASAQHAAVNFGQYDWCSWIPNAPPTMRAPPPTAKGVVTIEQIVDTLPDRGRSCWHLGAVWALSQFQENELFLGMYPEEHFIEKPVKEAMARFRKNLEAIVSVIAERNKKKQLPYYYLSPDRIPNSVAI
Summary of the method: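 Tested in an anti-inflammatory panel against Cox-1, Cox-2 and 5-Lox.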

[4] = tested on: HL-60; assay: Cytotoxicity against human HL60 cells after 48 hrs by MTT assay; type: functional, cell-based; conditions: HL-60, 48 h

Sequence of Prostaglandin G/H synthase 1 (Homo sapiens) (P23219 whole entry): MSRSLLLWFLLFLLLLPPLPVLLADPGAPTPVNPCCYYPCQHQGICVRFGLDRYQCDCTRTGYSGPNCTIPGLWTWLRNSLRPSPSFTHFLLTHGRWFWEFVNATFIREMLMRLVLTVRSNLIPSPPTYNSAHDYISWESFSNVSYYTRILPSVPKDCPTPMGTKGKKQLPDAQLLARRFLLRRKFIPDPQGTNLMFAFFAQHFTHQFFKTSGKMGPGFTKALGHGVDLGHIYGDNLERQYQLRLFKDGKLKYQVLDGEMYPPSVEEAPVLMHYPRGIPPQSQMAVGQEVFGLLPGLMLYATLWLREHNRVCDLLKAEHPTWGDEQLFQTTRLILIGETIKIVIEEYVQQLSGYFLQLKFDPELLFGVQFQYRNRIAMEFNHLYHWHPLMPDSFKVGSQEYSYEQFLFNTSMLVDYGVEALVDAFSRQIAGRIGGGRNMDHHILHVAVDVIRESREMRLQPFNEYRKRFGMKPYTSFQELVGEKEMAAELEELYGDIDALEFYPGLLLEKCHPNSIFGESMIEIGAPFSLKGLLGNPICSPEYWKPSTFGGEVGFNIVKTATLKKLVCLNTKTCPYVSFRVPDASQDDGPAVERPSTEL

Compound | inhibition [1] | IC50 [2] | inhibition [3] | IC50 [4]
CC(=O)OC1C2C3C[C@H]4C5=[N+](C)c6ccccc6[C@]51C[C@@H]2[N+]4([O-])[C@@H](C)[C@@H]3C(=O)[O-] (some centres not stated) | 45% | > 40 µM | < 0% | > 40 µM
CO[C@@H]1O[C@@H](O)[C@@H]2C3C[C@H]4c5[nH]c6ccccc6c5C[C@@H]2N4[C@@H](C)[C@H]31 [ALSTOYUNINE A] | 27.8% | > 40 µM | 38.4% | > 40 µM
CO[C@@H]1O[C@@H](O)[C@H]2C3C[C@H]4c5[nH]c6ccccc6c5C[C@@H]([C@@H]31)N4[C@H]2C [ALSTOYUNINE B] | 26.8% | > 40 µM | 33.5% | > 40 µM
CC(=O)OC1C2C3C[C@H]4C5=[N+]([O-])c6ccccc6[C@]51C[C@@H]2[N+]4([O-])[C@@H](C)[C@@H]3C(=O)O (some centres not stated) [ALSTOYUNINE D] | 39.3% | > 40 µM | < 0% | > 40 µM
C/C=C1/C[N+]2([O-])[C@H]3CC1C1C(OC(C)=O)[C@@]4(C[C@@H]12)C3=Nc1ccccc14 (some centres not stated) [ALSTOYUNINE E] | 41.8% | > 40 µM | 77.2% | > 40 µM
COC(C)[C@H]1C2C[C@H]3C4=Nc5ccccc5[C@]45C[C@@H](C2C5OC(C)=O)N3[C@@H]1O (some centres not stated) [ALSTOYUNINE F] | 39.8% | 21.7 µM | 61.8% | 3.89 µM
CC[C@@]12CC(C(=O)OC)=C3Nc4cc(OC)ccc4[C@@]34CCN(C(=O)[C@@H]3O[C@@H]31)[C@@H]24 [ALSTOYUNINE G] | 37.2% | > 40 µM | < 0% | > 40 µM
CC[C@@]12CC(C(=O)OC)=C3Nc4cc(OC)ccc4[C@@]34CCN(C[C@@H](Cl)[C@@H]1O)[C@@H]24 [ALSTOYUNINE H] | < 0% | > 40 µM | 0.84% | > 40 µM
